Measurements: ChEMBL document CHEMBL4813935, “Cyclotides from Brazilian Palicourea sessilis and Their Effects on Human Lymphocytes” (J Nat Prod, 2021)
Positions of bridges follow the written chain, without caps; N, C: chain ends. Residues, ends and D or L forms follow the SMILES beside them.

Key:
[1] = Inhibition of anti-human CD3/CD28/mAbs-stimulated human T-lymphocutes proliferation after 72 hrs by CFSE staining based flow cytometric analysis; format: functional, tissue-based; conditions: T-cell
In short: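 PBMC from healthy donor venous blood, density-gradient isolated; 5 × 10^6 cells/mL labelled with CFSE (1:1000 of 5 mM stock), 10 min at 37 °C, washed. Stimulated with anti-CD3 (OKT3) and anti-CD28 (28.6), each 100 ng/mL, with peptide at 1–30 μM for 72 h at 37 °C, 5% CO2. Division read by flow cytometry, normalised to stimulated untreated cells (100%); four independent experiments.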

[2] = Cytotoxicity against human HT-29 cells assessed as reduction in cell viability measured after 48 hrs by MTT assay; format: cell-based
In short: (§1)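 Cells seeded at 5.0 × 10^3 per well; medium was refreshed the day after plating, then peptides were added at final 0.78–100 μM, with 0.1% (v/v) Triton X-100 as positive control. Incubation was 48 h, then MTT (5 mg/mL in PBS) for 3 h. Formazan was dissolved in DMSO and read at 600 nm. Triplicate experiments; CC50 from log(inhibitor) vs normalized response (variable slope) fit.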

[3] = Cytotoxicity against HUVEC assessed as reduction in cell viability measured after 48 hrs by MTT assay; format: cell-based; conditions: human; in short: as §1
T-cell line = experiment: Immunosuppressive activity in anti-CD3/anti-CD28-stimulated human T-lymphocytes assessed as inhibition of cell proliferation after 72 hrs by CFSE staining based flow cytometric analysis; format: functional
In short: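 Donor PBMC were isolated on a density gradient and CFSE-stained for 10 min at 37 °C. Cells were stimulated with anti-CD3 (OKT3) and anti-CD28 mAbs, 100 ng/mL each, and exposed to peptides at 1–30 μM for 72 h at 37 °C, 5% CO2. Division was read by flow cytometry and normalized to stimulated untreated cells (100%). Four independent experiments, mean ± SD.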

[4] = Hemolytic activity against human RBC assessed as concentration required to cause 50% hemolysis measured after 1 hr; format: cell-based, Erythrocyte; conditions: red blood cells (erythrocytes), read-out: CC50
In short: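 Donor human red blood cells were washed in PBS and diluted to 0.25% (v/v). Peptides were serially diluted from water to eight concentrations, 0.187–24 μM. Incubation was 1 h at 37 °C; PBS served as negative control and 1% Triton-X as positive control. Supernatant absorbance was read at 415 nm. CC50 (50% lysis) from log(agonist) vs response (variable slope) fit; n = 3.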

Which results are given for `CC(C)C[C@@H]1NC(=O)CNC(=O)[C@H](CC(N)=O)NC(=O)[C@H](CCCNC(=N)N)NC(=O)[C@H]([C@@H](C)O)NC(=O)[C@@H]2CSSC[C@@H]3NC(=O)[C@H]([C@@H](C)O)NC(=O)CNC(=O)CNC(=O)[C@H](C(C)C)NC(=O)[C@@H]4CSSC[C@H](NC(=O)[C@H]([C@@H](C)O)NC(=O)[C@H](CSSC[C@H](NC(=O)[C@H](C(C)C)NC(=O)[C@@H]5CCCN5C1=O)C(=O)NCC(=O)N[C@@H](CCC(=O)O)C(=O)N[C@@H]([C@@H](C)O)C(=O)N4)NC(=O)CNC(=O)[C@@H]1CCCN1C(=O)[C@H]([C@@H](C)O)NC(=O)[C@H](CC(N)=O)NC3=O)C(=O)N[C@@H](CO)C(=O)N[C@@H](Cc1c[nH]c3ccccc13)C(=O)N1CCC[C@H]1C(=O)N[C@@H](C(C)C)C(=O)N2`?
IC50 [1]: 1.9 µM; CC50 at 48 h [2]: > 10 µM; CC50 at 48 h [3]: 5.1 µM

Which IC50 (T-cell line) does the source give for `CC[C@H](C)[C@@H]1NC(=O)[C@@H]2CCCN2C(=O)[C@H](Cc2c[nH]c3ccccc23)NC(=O)[C@H](CO)NC(=O)[C@@H]2CSSC[C@@H]3NC(=O)[C@H]([C@@H](C)O)NC(=O)[C@H](CCC(=O)O)NC(=O)CNC(=O)[C@@H]4CSSC[C@H](NC(=O)CNC(=O)[C@@H]5CCCN5C(=O)[C@H]([C@@H](C)O)NC(=O)[C@H](CC(N)=O)NC(=O)[C@H](CSSC[C@H](NC1=O)C(=O)N[C@@H]([C@@H](C)O)C(=O)N[C@@H](CCCNC(=N)N)C(=O)N[C@@H](CC(N)=O)C(=O)NCC(=O)N[C@@H](CC(C)C)C(=O)N1CCC[C@H]1C(=O)N[C@@H](C(C)C)C(=O)N4)NC(=O)[C@H]([C@@H](C)O)NC(=O)CNC(=O)CNC(=O)[C@H](C(C)C)NC3=O)C(=O)N[C@@H](C(C)C)C(=O)N2` here?
The IC50 was 2.3 µM.

And the CC50 at 48 h [2]?
The CC50 at 48 h was over 10 µM.

And the CC50 at 48 h [3]?
The CC50 at 48 h was 7.5 µM.

And the HC50 at 1 h [4]?
Its HC50 at 1 h is 14.6 µM.

For `CC[C@H](C)[C@@H]1NC(=O)[C@@H]2CCCN2C(=O)[C@H](Cc2c[nH]c3ccccc23)NC(=O)[C@H](C)NC(=O)[C@@H]2CSSC[C@@H]3NC(=O)[C@H]([C@@H](C)O)NC(=O)[C@H](CCC(=O)O)NC(=O)CNC(=O)[C@@H]4CSSC[C@H](NC(=O)CNC(=O)[C@@H]5CCCN5C(=O)[C@H]([C@@H](C)O)NC(=O)[C@H](CC(N)=O)NC(=O)[C@H](CSSC[C@H](NC1=O)C(=O)N[C@@H]([C@@H](C)O)C(=O)N[C@@H](CCCNC(=N)N)C(=O)N[C@@H](CC(N)=O)C(=O)NCC(=O)N[C@@H](CC(C)C)C(=O)N1CCC[C@H]1C(=O)N[C@@H](C(C)C)C(=O)N4)NC(=O)[C@H]([C@@H](C)O)NC(=O)CNC(=O)CNC(=O)[C@H](C(C)C)NC3=O)C(=O)N[C@@H](C(C)C)C(=O)N2`, which IC50 (T-cell line) is on record?
The IC50 was 1.6 µM.

And the CC50 at 48 h [2]?
Its CC50 at 48 h is 6.1 µM.

And the CC50 at 48 h [3]?
The CC50 at 48 h was 5.3 µM.

What about the HC50 at 1 h [4] of the same molecule?
The HC50 at 1 h was 33.5 µM.

For `CC(C)C[C@@H]1NC(=O)CNC(=O)[C@H](CC(N)=O)NC(=O)[C@H](CCCNC(=N)N)NC(=O)[C@H]([C@@H](C)O)NC(=O)[C@@H]2CSSC[C@@H]3NC(=O)[C@H]([C@@H](C)O)NC(=O)CNC(=O)CNC(=O)[C@H](C(C)C)NC(=O)[C@@H]4CSSC[C@H](NC(=O)[C@H](C(C)C)NC(=O)[C@H](CSSC[C@H](NC(=O)[C@H](C(C)C)NC(=O)[C@@H]5CCCN5C1=O)C(=O)NCC(=O)N[C@@H](CCC(=O)O)C(=O)N[C@@H]([C@@H](C)O)C(=O)N4)NC(=O)CNC(=O)[C@@H]1CCCN1C(=O)[C@H]([C@@H](C)O)NC(=O)[C@H](CC(N)=O)NC3=O)C(=O)N[C@@H](CO)C(=O)N[C@@H](Cc1c[nH]c3ccccc13)C(=O)N1CCC[C@H]1C(=O)N[C@@H](C(C)C)C(=O)N2`, which IC50 (T-cell line) is on record?
Its IC50 is 4.5 µM.

And the CC50 at 48 h [2]?
The CC50 at 48 h was 5.5 µM.

And the CC50 at 48 h [3]?
The CC50 at 48 h was 5.2 µM.

What about the HC50 at 1 h [4] of the same molecule?
Its HC50 at 1 h is 39.5 µM.

What does the source list for `CC(C)C[C@@H]1NC(=O)CNC(=O)[C@H](CC(N)=O)NC(=O)[C@H](CCCNC(=N)N)NC(=O)[C@H]([C@@H](C)O)NC(=O)[C@@H]2CSSC[C@@H]3NC(=O)[C@H]([C@@H](C)O)NC(=O)CNC(=O)CNC(=O)[C@H](C(C)C)NC(=O)[C@@H]4CSSC[C@H](NC(=O)[C@H](CO)NC(=O)[C@H](CSSC[C@H](NC(=O)[C@H](C(C)C)NC(=O)[C@@H]5CCCN5C1=O)C(=O)NCC(=O)N[C@@H](CCC(=O)O)C(=O)N[C@@H]([C@@H](C)O)C(=O)N4)NC(=O)CNC(=O)[C@@H]1CCCN1C(=O)[C@H]([C@@H](C)O)NC(=O)[C@H](CC(N)=O)NC3=O)C(=O)N[C@@H](CO)C(=O)N[C@@H](Cc1c[nH]c3ccccc13)C(=O)N1CCC[C@H]1C(=O)N[C@@H](C(C)C)C(=O)N2`?
CC50 at 48 h [2]: 7.3 µM; CC50 at 48 h [3]: > 10 µM; HC50 at 1 h [4]: 49.6 µM

For `CC(C)C[C@@H]1NC(=O)CNC(=O)[C@H](CC(N)=O)NC(=O)[C@H](CCCNC(=N)N)NC(=O)[C@H](CCCCN)NC(=O)[C@@H]2CSSC[C@@H]3NC(=O)[C@H](CO)NC(=O)CNC(=O)[C@H]([C@@H](C)O)NC(=O)[C@H](C(C)C)NC(=O)[C@@H]4CSSC[C@H](NC(=O)[C@H](CO)NC(=O)[C@H](CSSC[C@H](NC(=O)[C@H](C(C)C)NC(=O)[C@@H]5CCCN5C1=O)C(=O)NCC(=O)N[C@@H](CCC(=O)O)C(=O)N[C@@H]([C@@H](C)O)C(=O)N4)NC(=O)CNC(=O)[C@@H]1CCCN1C(=O)[C@H]([C@@H](C)O)NC(=O)[C@H](Cc1ccc(O)cc1)NC3=O)C(=O)N[C@@H](CO)C(=O)N[C@@H](Cc1c[nH]c3ccccc13)C(=O)N1CCC[C@H]1C(=O)N[C@@H](C(C)C)C(=O)N2`, which CC50 at 48 h [2] is on record?
Its CC50 at 48 h is 5.6 µM.

What about the CC50 at 48 h [3] of the same molecule?
Its CC50 at 48 h is over 10 µM.

And the HC50 at 1 h [4]?
The HC50 at 1 h was 51.7 µM.

What does the source list for `CC[C@H](C)[C@@H]1NC(=O)[C@@H]2CCCN2C(=O)[C@H](Cc2c[nH]c3ccccc23)NC(=O)[C@H](CO)NC(=O)[C@@H]2CSSC[C@@H]3NC(=O)[C@H]([C@@H](C)O)NC(=O)[C@H](CCC(=O)O)NC(=O)CNC(=O)[C@@H]4CSSC[C@H](NC(=O)CNC(=O)[C@@H]5CCCN5C(=O)[C@H]([C@@H](C)O)NC(=O)[C@H](CC(N)=O)NC(=O)[C@H](CSSC[C@H](NC1=O)C(=O)N[C@@H]([C@@H](C)O)C(=O)N[C@@H](CCCNC(=N)N)C(=O)N[C@@H](CC(N)=O)C(=O)NCC(=O)N[C@@H](CC(C)C)C(=O)N1CCC[C@H]1C(=O)N[C@@H]([C@@H](C)O)C(=O)N4)NC(=O)[C@H]([C@@H](C)O)NC(=O)CNC(=O)CNC(=O)[C@H](C(C)C)NC3=O)C(=O)N[C@@H](C(C)C)C(=O)N2` (cyclo(CGETCVGGTCNTPGCVCSWPICTRNGLPT); disulfide 1-15, 5-17, 10-22)?
IC50 (T-cell line): 7.1 µM; CC50 at 48 h [2]: 8.4 µM; CC50 at 48 h [3]: > 10 µM; HC50 at 1 h [4]: 62.8 µM
